# Screening results from PubChem BioAssay.
# In the library only some 3% were active in any assay of this set; here they are far more common.
# CHRM4 PAM: CHRM4 positive allosteric modulation; CHO-K1 hM4/Gqi5, Fluo-8 calcium fluorescence, ACh EC20; 0% = ACh EC20, 100% = maximal ACh; activation, % at 3 µM; 0.4% of 360,000 active; AID 624126;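 active means activation above its plate's cutoff, the mean activation of sample wells plus 3 SD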
# TAAR1 antagonist: antagonists of human TAAR1 | inhibition, % at 3 µM | 1.5% of 360,000 active | Q96RJ0 | CHO RD-HGA16 TAAR1, Fluo-8 calcium fluorescence, antagonist;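 active means inhibition above a per-plate cutoff, the mean inhibition of test compounds on that plate plus 3 SD, cut at about 49% in these data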;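 further: 0% = DMSO plus EC80 beta-PEA response and 100% = DMSO alone without agonist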
# Target sequence (Q96RJ0 whole entry, looked up): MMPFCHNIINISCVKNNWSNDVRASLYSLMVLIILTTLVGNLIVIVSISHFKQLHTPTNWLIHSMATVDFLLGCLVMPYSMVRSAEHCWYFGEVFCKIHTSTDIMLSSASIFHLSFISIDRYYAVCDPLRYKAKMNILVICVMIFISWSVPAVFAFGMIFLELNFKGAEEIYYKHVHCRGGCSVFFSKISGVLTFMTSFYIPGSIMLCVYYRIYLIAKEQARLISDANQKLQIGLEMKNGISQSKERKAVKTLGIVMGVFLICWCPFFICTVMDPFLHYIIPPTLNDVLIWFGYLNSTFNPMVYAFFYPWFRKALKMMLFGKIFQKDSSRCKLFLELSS
#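 System: RD-HGA16 CHO cells with stable hTAAR1 and Gα16 | Probe or stimulus: EC80 β-phenethylamine stimulus | Dosing: 3 µM, single point | Times: Dye loading 75 min at 37 °C, then 30 min room temperature | Measured by: Fluo-8 calcium-sensitive fluorescence | Read-out basis: % inhibition of agonist calcium response | Replicates: n of 1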
# M4 antag: antagonists of human muscarinic M4 receptor (CHRM4). CHO-hM4 cells, ACh EC80, Fluo-8 calcium fluorescence. inhibition, % at 3 µM. 0.73% of 360,000 active. AID 624125;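 active means inhibition above its plate's cutoff, the mean inhibition of sample wells plus 3 SD, cut at about 27% in these data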;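 further: 0% = acetylcholine EC80 with DMSO and 100% = DMSO without agonist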
# TAAR1 ag: agonists of human TAAR1 | 0.99% of 360,000 active | Q96RJ0 | activation, % at 3 µM | AID 624467 | CHO RD-HGA16 TAAR1, Fluo-8 calcium fluorescence; vehicle wells 0%, saturating PEA agonist 100%;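 active means activation above the mean activation of all test compounds in the run plus 3 SD, cut at about 38% in these data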
#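 Assay system – CHO-derived RD-HGA16 cells with stable Gα16 and human TAAR1 · Compound dosing – one-point dosing at 3 µM (nominal) · Incubation – 17-24 h seeding, 75 min 37 °C dye, 30 min RT · Measured by – kinetic Fluo-8 calcium fluorescence · Control set – DMSO vehicle as 0%, PEA at EC100 as 100% · Repeats – single well for each compound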
# CHRM4 agonist: CHRM4 agonism in calcium assay | CHO-K1 hM4/Gqi5, Fluo-8 calcium fluorescence; vehicle 0%, full acetylcholine response 100% | activation, % at 3 µM | 0.14% of 360,000 active | AID 624127 | P08173;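 active means activation above the run mean over all test wells plus 3 SD, cut at about 32% in these data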;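 further: peak over basal fluorescence ratio per well then scaled between controls; 0% = DMSO wells and 100% = acetylcholine at EC100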
# An asterisk follows results filed as active; / = not tested or not shown.
SMILES,CHRM4 PAM,TAAR1 antagonist,M4 antag,TAAR1 ag,CHRM4 agonist
CCCSc1nnc(NC(=O)Nc2ccc(C)cc2)s1,-3,-3,-2,3,1
COc1cc(-c2cnc3c(NC=O)cc(-c4ccccc4)cn23)cc(OC)c1OC,-2,9,1,-1,4
O=C(C(=O)N1CCC(CNS(=O)(=O)c2ccc3ccccc3c2)CC1)c1cc2ccccc2o1,/,-8,/,2,/
O=S(=O)(Nc1ccccc1Cl)c1ccc(NS(=O)(=O)c2cccs2)cc1,2,8,-13,38*,2
CC(=O)NNC(=O)C(O)(c1ccccc1)c1ccccc1,-2,-7,4,9,0
COc1ccccc1NC(=O)Cn1c(=O)n(CCc2c[nH]c3ccccc23)c(=O)c2cccnc21,-12,57*,6,10,14
Cc1cccc(CN2[C@H](COCc3ccccc3)C=CS2(=O)=O)c1,0,-2,-4,-2,1
COc1ccc(C(C)(C)C)cc1NC(=O)OC[C@@H]1CSCCS(=O)(=O)N1,/,-11,/,5,/
COc1ccc(NC(=O)COC(=O)c2c3c(nc4ccccc24)CCCC3)cc1Cl,-15,67*,18,9,6
CC1CCN(C(=O)COC(=O)c2cccc(S(=O)(=O)N3CCOCC3)c2)CC1,7,-17,-14,1,0
CC1=NOC(=O)/C1=C\c1ccc(-c2ccc(Br)cc2)o1,-11,67*,34*,35,10
CC(=O)Nc1ccc(OCC(=O)c2ccc(C)cc2C)cc1,-3,13,2,3,3
Cc1nc(N2CCN(c3ccccn3)CC2)c2c(C)c(C(=O)Nc3c(F)cc(F)cc3Br)sc2n1,-18,57*,12,3,11
CC(=O)c1cccc(CN(C)CC2CCCN(CCc3ccccc3C)C2)c1 (configuration not stated),-16,-12,88*,1,2
CCN(CC(=O)Nc1ccc(NC(C)=O)cc1)C(=O)CN1C(=O)NC(C)(c2ccc3ccccc3c2)C1=O (configuration not stated),27*,2,-8,1,1
O=C(Cc1ccccc1Cl)c1ccccc1,27*,-11,-15,-3,1
O=C(O)C(=Cc1ccc([N+](=O)[O-])cc1)c1cccc(Cl)c1,-3,-16,5,0,-1
COC(=O)C1=C(C)N(Cc2ccc(C(F)(F)F)cc2)C(=NCC2CC2)NC1c1ccccc1C(F)(F)F (configuration not stated),/,9,/,9,/
Cc1cccc(C)c1NC(=O)COC(=O)c1c2c(nc3ccccc13)/C(=C\c1ccc3c(c1)OCO3)CCC2,-22,53*,37*,26,88*
O=C1CN(C(=O)c2c(F)cccc2F)C(c2ccc(F)cc2)c2cc(F)ccc2N1 (configuration not stated),2,3,-14,16,7
CC(C)c1ccc(/C=C/C(=O)NC(=S)Nc2ccc(CN3CCOCC3)cc2)cc1,-14,67*,14,7,3
C[C@H](CO)N1C[C@H](C)[C@@H](CN(C)C(=O)NC2CCCCC2)Oc2ccc(NC(=O)CCC(F)(F)F)cc2C1=O,24*,14,0,8,2
NC(=O)c1c(N)[nH]c(C(=O)c2ccccc2)c1-c1ccc2ccccc2c1,/,-18,/,10,/
O=C(C=Cc1ccc(OCc2ccccc2)cc1)c1c(F)cccc1F,/,-11,/,0,/
O=C(Nc1ccc(Cl)cc1C(F)(F)F)c1ccccc1Cl,-4,-3,16,-1,0
SMILES,CHRM4 PAM,TAAR1 antagonist,M4 antag,TAAR1 ag,CHRM4 agonist
Cc1ccc(-c2nnc(Nc3ccccc3)c3ccccc23)cc1S(=O)(=O)NCC1CCCO1 (configuration not stated),-13,58*,6,17,8
Cc1cccc(Cl)c1NC(=O)N(C)c1ccccc1,/,3,/,1,/
Cc1ccnc(NS(=O)(=O)c2ccc(NC(=O)c3ccc(N4C(=O)CCC4=O)cc3)cc2)n1,6,7,4,4,0
COc1cc(/C=C/C(=O)O)cc(S(=O)(=O)NC2CCCC2)c1OC,-52,-43,98*,1,-2
COc1cc2c(c(OC)c1OC)[C@@]1(c3ccccc3)CCCCC[C@H]1[C@@H]2NC(=O)C(F)(F)F,/,-18,/,-1,/
CCOC(=O)c1c(NC(=O)COc2cccc3c2CCN(CC)C3=O)sc2c1CCC2,22*,-22,4,1,2
COc1c(C)cccc1C(=O)Nc1ccc(N2CCN(C(=O)c3ccccc3C)CC2)cc1,-12,55*,6,11,19
CCc1nc2c(OCC=C(C)C)cccn2c1N(C)C(=O)c1ccc(OC)cc1,-3,-8,3,1,0
CC(C)(C)OC(=O)NCCCCCNC(=O)c1nc[nH]c1C(=O)N1CCN(c2ccccc2)CC1,-13,50*,9,21,23
CCOC(=O)C1[C@H]2C(=O)N(C(C)c3ccc(OC)cc3)C[C@]23C=C[C@H]1O3 (some centres not stated),-32,7,75*,4,0
CCN1CCN(c2ncnc3c2cnn3-c2ccc(Cl)cc2)CC1,-1,-23,-17,3,3
Clc1ccc(-c2nc(N3CCCCC3)nc3ccccc23)cc1,-3,3,-2,2,-1
COC(=O)C1=C(C)N(Cc2cccc(C(F)(F)F)c2)C(=NCc2ccc(C(F)(F)F)cc2)NC1c1cccc(F)c1 (configuration not stated),/,14,/,14,/
C[C@@H]1CN([C@@H](C)CO)C(=O)c2cc(Br)cnc2O[C@H]1CN(C)C(=O)c1ccccc1F,7,-19,-11,5,1
CC(C)CC(N)c1csc(NC(=O)NCCc2ccccc2)n1 (configuration not stated),5,11,-15,6,2
O=C(NNC(=O)c1cc(-c2ccco2)nc2ccccc12)c1ccccc1,-8,50*,12,10,11
CCOC(=O)Nc1ccc2c(c1)N(C(=O)OC)c1ccccc1CC2,10,-1,-6,8,0
CC(C)(C)OC(=O)CNC(=O)c1[nH]cnc1C(=O)NCCCCCN,-2,-3,7,19,0
Nc1[nH]c(C(=O)c2ccc(Br)cc2)c(-c2c(F)cccc2F)c1C(=O)NCCc1c[nH]c2ccccc12,/,18,/,1,/
CC(=O)N1CCN(C(=O)c2cccc(S(=O)(=O)N3c4ccccc4CC3C)c2)CC1 (configuration not stated),16*,14,4,3,3
Cc1nn(Cc2cccc(F)c2)c(C)c1NC(=O)c1ccc(COc2ccccc2Cl)cc1,-4,101*,18,5,12
O=C(O)c1cnc2ccc(Cl)cc2n1,-2,-24,2,2,1
CC(C)(C)NC(=O)CN(Cc1ccc2c(c1)OCO2)C(=O)CNS(=O)(=O)c1ccc(F)cc1,45*,-16,16,0,17
O=C(NCCCN1CCOCC1)c1ccc(Sc2cccc(Cl)c2)c([N+](=O)[O-])c1,-16,3,47*,6,3
